For data set [1], the system named is Escherichia coli. In words: Antibacterial activity against Escherichia coli B cultured in Jensen's minimal media assessed as growth inhibition by turbidimetric analysis. The format is functional, organism-based. An outline of the steps:
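E. coli B, grown overnight in Jensen's minimal medium, was subcultured at 37° with shaking to 70% T. 1 ml of culture was added to 8 ml Jensen's broth (pH 7) plus 1 ml compound in 10% Me2SO. Five concentrations (dilution series 1–0.1) and a 1% Me2SO control were run. Turbidity was monitored with agitation. Log A vs time gave % inhibition, and IC50 came from log concentration–probability plots.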

In data set [2] the test system is Escherichia coli. As to the kind of experiment: Antibacterial activity against Escherichia coli B cultured in Jensen's minimal media assessed as growth inhibition by turbidimetric analysis in presence of vitamin-free casamino acids and tryptophan. The format is functional, organism-based. Put shortly: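 Same minimal-medium turbidity assay with E. coli B: a 70% T culture was mixed with compound in Me2SO in Jensen's broth (pH 7) and read with agitation. Vitamin-free casamino acids (1.2 g/l) and tryptophan (200 mg/l) were added to the minimal broth.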

The test system of data set [3] is Escherichia coli. In words: Antibacterial activity against Escherichia coli B cultured in Jensen's minimal media assessed as growth inhibition at < 2 X 10^-5 M by turbidimetric analysis. The data set is classed as functional, organism-based.
Data set [4] can be described thus: Stability of the compound in aqueous solution. The data set is classed as physicochemical. The following applies: buffer. Put shortly:
(§1)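 Solvolysis was run at 37 ± 0.5° in Jensen's minimal medium at pH 7.0 with 5% Me2SO final, starting from 0.7–2.0 × 10^-4 M compound. Absorbance was followed at a preselected wavelength. Benzofuran concentration was calculated every half hour from substrate and product extinction coefficients. Data were fitted to a first-order rate law, with a 95% confidence range on the rate constant.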

The nature of data set [5]: Half life of the compound in 5% Me2SO-Jensen's minimal media at 0.7 to 2 X 10^-4 M at pH 7 by spectrophotometric analysis. The data set is classed as physicochemical. An outline of the steps: as §1
Data set [6] can be described thus: Ratio of antibacterial activity against Escherichia coli B cultured in Jensen's minimal media to antibacterial activity against Escherichia coli Br cultured in Penassay broth. The format is functional.
For data set [7], the system named is Escherichia coli. As to the kind of experiment: Antibacterial activity against nitrofuran reductase-deficient Escherichia coli Br 207 after 6 hrs by turbidimetric analysis. Conditions: Br 207, 6 h. The format is functional. An outline of the steps: (§2)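 Overnight Penassay broth culture adjusted to 60% transmittance, diluted 10 ml into 900 ml broth; 4.5 ml inoculum added to 0.5 ml compound in 10% Me2SO. Nine-step dilution series (1 to 0.031), four replicates each, with positive and negative controls. Incubation at 37°, stationary except P. aeruginosa. Turbidity read at 660 nm after 6 hr. MIC taken as the lowest concentration giving >90% T.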

Data set [8] deals with Klebsiella pneumoniae. As to the kind of experiment: Antibacterial activity against Klebsiella pneumoniae cultured in Penassay broth assessed as effect on lag time after 9 hrs by turbidimetric analysis. The format is functional, organism-based. An outline of the steps:
(§3)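 Cultures in Penassay broth at 37° with compound added from 10% Me2SO and monitored at 660 nm every 20 min for 9 hr after inoculation. For each concentration, the log A660 vs time plot was extrapolated to A = 0.05. Time from inoculation to that point was taken as the lag time, which was then plotted against concentration.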

Data set [9] has as its system Escherichia coli. In words: Antibacterial activity against Escherichia coli Br cultured in Penassay broth assessed as effect on lag time after 9 hrs by turbidimetric analysis. The data set is classed as functional, organism-based. An outline of the steps:
as §3

In data set [10] the test system is Staphylococcus aureus. In words: Antibacterial activity against Staphylococcus aureus after 6 hrs by turbidimetric analysis. The data set is classed as functional. An outline of the steps:
as §2

Data set [11] deals with Escherichia coli. In words: Antibacterial activity against Escherichia coli B after 6 hrs by turbidimetric analysis. The format is functional. An outline of the steps:
as §2

Data set [12] relates to Escherichia coli. In words: Antibacterial activity against Escherichia coli Br assessed as decrease in viability at 7.7 X 10^-5 M after 2 hrs. The data set is classed as functional, organism-based.
Data set [13] relates to Escherichia coli. In words: Antibacterial activity against Escherichia coli Br after 6 hrs by turbidimetric analysis. The data set is classed as functional. An outline of the steps:
as §2

The subject of another data set is Enterococcus faecalis. As to the kind of experiment: Antibacterial activity against Streptococcus faecalis after 6 hrs by turbidimetric analysis. The data set is classed as functional. Put shortly: as §2
Data set [14] is described as follows: Half life of the compound in 20% Me2SO-Jensen's minimal media at 0.7 to 2 X 10^-4 M at pH 6 by spectrophotometric analysis. The data set is classed as physicochemical.
For data set [15], the system named is Klebsiella pneumoniae. In words: Antibacterial activity against Klebsiella pneumoniae after 6 hrs by turbidimetric analysis. The data set is classed as functional. Put shortly: as §2
The subject of the next data set is Providencia rettgeri. As to the kind of experiment: Antibacterial activity against Proteus rettgeri after 6 hrs by turbidimetric analysis. The format is functional. An outline of the steps: as §2
Data set [16] concerns Escherichia coli. In words: Antibacterial activity against Escherichia coli Br cultured in Penassay broth assessed as time required for growth suppression at 4.4 X 10^-5 M compound added in early log phase of growth by turbidimetric analysis. The data set is classed as functional.
A short description of data set [17]: Half life of the compound in 5% Me2SO-Jensen's minimal media at 0.7 to 2 X 10^-4 M at pH 6 by spectrophotometric analysis. The format is physicochemical.
For data set [18], the system named is Escherichia coli. As to the kind of experiment: Antibacterial activity against Escherichia coli Br cultured in Penassay broth assessed as time required for growth suppression at 4.4 X 10^-5 M compound added in late log phase of growth by turbidimetric analysis. The format is functional.
Data set [19] has as its system Staphylococcus aureus. As to the kind of experiment: Antibacterial activity against Staphylococcus aureus cultured in Penassay broth assessed as effect on lag time after 9 hrs by turbidimetric analysis. The format is functional, organism-based. Put shortly: as §3
Data set [20] in a line: Half life of the compound in 10% Me2SO-Jensen's minimal media at 0.7 to 2 X 10^-4 M at pH 6 by spectrophotometric analysis. The format is physicochemical.
A short description of data set [21]: Half life of the compound in 40% Me2SO-Jensen's minimal media at 0.7 to 2 X 10^-4 M at pH 6 by spectrophotometric analysis. The format is physicochemical.
The next data set concerns Proteus mirabilis. As to the kind of experiment: Antibacterial activity against Proteus mirabilis after 6 hrs by turbidimetric analysis. The format is functional. An outline of the steps:
as §2

Another data set has as its system Pseudomonas aeruginosa. In words: Antibacterial activity against Pseudomonas aeruginosa after 6 hrs by turbidimetric analysis. The data set is classed as functional. Put shortly:
as §2

Converted amounts (≈) assume the structure as drawn. The source made the active and inactive calls. No cut-off for these calls is given here.

The half-life is how long it takes for the measured level to halve. High values mean slow loss, low ones fast loss. In general, MIC refers to the lowest concentration found to suppress growth.

Turning to `Cc1cc2cccc(Br)c2o1`, in the data set on Escherichia coli [1], the “growth inhibition (GI)” value is “inactive”.
In the case of `Cc1oc2c([N+](=O)[O-])cccc2c1C(=O)O`, the “growth inhibition (GI)” value in the data set on Escherichia coli [1] is “inactive”.
`Cc1oc2c(NC(=O)C(F)(F)F)cccc2c1[N+](=O)[O-]`: the “growth inhibition (GI)” value in the data set with Escherichia coli [2] and in the data set on Escherichia coli [3] was “inactive” each time. Moreover, the Stability entry in data set [4] is “Unstable”. Moreover, the half-life in data set [5] is 173 min.
On to `Cc1cc2cccc([N+](=O)[O-])c2o1`, for which the “growth inhibition (GI)” value in the data set with Escherichia coli [1] was “inactive”.
Take `Cc1oc2ccccc2c1[N+](=O)[O-]`: the Stability entry in data set [4] is recorded as “Unstable”. In data set [5], this compound showed a half-life of 200 min. In data set [6], the Ratio is given as >10.
For `Cc1cc2cccc(N)c2o1`, the “growth inhibition (GI)” value in the data set with Escherichia coli [1] is “inactive”.
Take `Cc1oc2c([N+](=O)[O-])cccc2c1[N+](=O)[O-]`: the minimum inhibitory concentration (MIC) was found to be 1.87 µg/mL (≈ 8.42 µM) against Escherichia coli [7]; 2.5 µg/mL (≈ 11.3 µM) against Staphylococcus aureus [10]; 1.87 µg/mL (≈ 8.42 µM) against Escherichia coli [11]; 1.87 µg/mL (≈ 8.42 µM) in the data set with Escherichia coli [13]; 3.75 µg/mL (≈ 16.9 µM) in the data set on Enterococcus faecalis; 5 µg/mL (≈ 22.5 µM) in the data set on Klebsiella pneumoniae [15]. Besides, the minimum inhibitory concentration (MIC) against Providencia rettgeri is 7.5 µg/mL (≈ 33.8 µM); in the data set on Proteus mirabilis, 6.25 µg/mL (≈ 28.1 µM); in the data set on Pseudomonas aeruginosa, > 10 µg/mL. For the same compound, the outcome in the data set with Klebsiella pneumoniae [8], in the data set on Escherichia coli [9] and in the data set on Staphylococcus aureus [19] was Active. Moreover, the result in the data set on Escherichia coli [12] was inactive. For the same compound, the half-life in [14] was 107 min; in data set [17] it was 126 min; in [5] it was 82.2 min; in [20], 117 min; in data set [21], 90.6 min. Further, in data set [4], the Stability entry is reported as “Unstable”. The values for the Time in the data set on Escherichia coli [16] and in the data set with Escherichia coli [18] were 6 h and 3 h, respectively. The Ratio in data set [6] is on record as >10.
As for `Cc1oc2c([N+](=O)[O-])cccc2c1C#N`, the “growth inhibition (GI)” value in the data set with Escherichia coli [1] was “inactive”.
With `Cc1oc2c(Br)cccc2c1[N+](=O)[O-]`, the Stability entry in [4] is “Unstable”. Also, in data set [6], the Ratio was >10.
As to `Cc1oc2c([N+](=O)[O-])cccc2c1C(N)=O`, in the data set on Escherichia coli [1], the “growth inhibition (GI)” value was “inactive”.
Consider `Cc1oc2ccc([N+](=O)[O-])cc2c1[N+](=O)[O-]`, for which the Stability entry in data set [4] is reported as “Unstable”. This compound showed a half-life in data set [5] of 53.4 min. In data set [6], the Ratio is listed as >10.
Taken in the same sequence, the figures for `Cc1oc2c(C(F)(F)F)cccc2c1[N+](=O)[O-]` were “Unstable”, 88.8 min and >10.
With `NC(=O)N/N=C/c1ccc([N+](=O)[O-])o1` [NITROFURAZONE], the MIC worked out at 18.7 µg/mL (≈ 94.4 µM) in the data set with Escherichia coli [7]; 5 µg/mL (≈ 25.2 µM) against Staphylococcus aureus [10]; 5 µg/mL (≈ 25.2 µM) in the data set on Escherichia coli [11]; 5 µg/mL (≈ 25.2 µM) against Escherichia coli [13]; 50 µg/mL (≈ 252 µM) against Enterococcus faecalis; 10 µg/mL (≈ 50.5 µM) with Klebsiella pneumoniae [15]. The MIC in the data set with Providencia rettgeri was > 100 µg/mL; against Proteus mirabilis it was 50 µg/mL (≈ 252 µM); in the data set on Pseudomonas aeruginosa, > 100 µg/mL. Moreover, the outcome in the data set on Escherichia coli [9] was inactive.
For the compound `Cc1oc2c([N+](=O)[O-])cccc2c1Br`, in the data set on Escherichia coli [1], the “growth inhibition (GI)” value is “inactive”.
On to `Cc1oc2c(C(N)=O)cccc2c1[N+](=O)[O-]`, for which the Stability result in [4] was “Unstable”. In addition, in [5], the half-life was 115 min. Further, the Ratio in [6] is given as >10.

The values above are taken from ChEMBL document CHEMBL3272219, “Chemistry and antibacterial activity of nitrobenzofurans” (J Med Chem, 1976).
